{"source": "ChEMBL document CHEMBL4376835", "about": "“Discovery of Nonpungent Transient Receptor Potential Vanilloid 1 (TRPV1) Agonist as Strong Topical Analgesic” (J Med Chem, 2020)", "key": {"[1]": {"test": "Genotoxicity in Salmonella typhimurium TA100 incubated for 48 hrs by Ames test", "type": "toxicity", "conditions": "salmonella enterica subsp. enterica serovar typhimurium"}, "[2]": {"target": "Transient receptor potential cation channel subfamily V member 1 (Rattus norvegicus) (UniProt O35433)", "sequence (O35433 whole entry)": "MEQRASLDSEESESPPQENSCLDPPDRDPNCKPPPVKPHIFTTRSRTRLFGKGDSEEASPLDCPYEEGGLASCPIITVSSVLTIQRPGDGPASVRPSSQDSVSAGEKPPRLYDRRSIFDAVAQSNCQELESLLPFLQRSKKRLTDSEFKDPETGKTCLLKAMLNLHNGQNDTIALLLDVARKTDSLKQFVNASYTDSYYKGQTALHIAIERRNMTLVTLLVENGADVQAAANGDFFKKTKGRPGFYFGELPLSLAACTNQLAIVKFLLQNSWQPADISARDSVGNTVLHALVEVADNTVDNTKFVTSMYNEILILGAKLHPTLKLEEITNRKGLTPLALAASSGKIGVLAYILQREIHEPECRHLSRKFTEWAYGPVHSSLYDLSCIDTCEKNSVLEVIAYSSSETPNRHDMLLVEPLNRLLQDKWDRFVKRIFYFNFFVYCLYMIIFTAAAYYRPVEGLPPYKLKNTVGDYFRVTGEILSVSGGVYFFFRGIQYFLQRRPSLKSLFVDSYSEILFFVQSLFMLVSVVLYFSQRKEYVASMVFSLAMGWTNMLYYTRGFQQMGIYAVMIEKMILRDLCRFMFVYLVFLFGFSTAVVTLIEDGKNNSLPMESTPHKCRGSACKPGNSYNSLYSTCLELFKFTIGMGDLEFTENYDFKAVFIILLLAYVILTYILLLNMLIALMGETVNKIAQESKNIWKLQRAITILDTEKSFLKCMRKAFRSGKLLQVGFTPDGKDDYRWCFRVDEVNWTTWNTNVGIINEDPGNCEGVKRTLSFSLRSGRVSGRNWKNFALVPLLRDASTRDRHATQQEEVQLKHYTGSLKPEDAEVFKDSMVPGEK", "test": "Partial agonist activity at rat TRPV1 expressed in CHO cells assessed as maximal increase in 45Ca2+ uptake incubated for 5 mins by liquid scintillation counting method relative to capsaicin", "type": "cell-based", "summary_of_the_method": "(§1)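 Human or rat TRPV1 heterologously expressed in CHO cells; functional agonism read as 45Ca2+ uptake. Values are means of at least three experiments.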"}, "Rattus norvegicus [3]": {"system": "Rattus norvegicus", "test": "Analgesic activity against L5/L6 spinal nerve ligation-induced neuropathic pain Sprague-Dawley rat model assessed as maximal decrease in neuropathic pain by measuring increase in paw withdrawal threshold in response to von frey filament at 1 to 4 mg/kg, sc compound administered at day 14 after ligation and measured at 30 mins after drug dosing by up and down method", "type": "functional, organism-based", "summary_of_the_method": "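Rats with spinal nerve ligation were dosed s.c. Paw withdrawal threshold measured with von Frey filaments up to 1.5 h after dosing. Mean±SEM, n=7-8, compared with vehicle.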"}, "[4]": {"target": "T1, Transient receptor potential cation channel subfamily V member 1 (Homo sapiens, UniProt Q8NER1)", "T1 sequence (Q8NER1 whole entry)": "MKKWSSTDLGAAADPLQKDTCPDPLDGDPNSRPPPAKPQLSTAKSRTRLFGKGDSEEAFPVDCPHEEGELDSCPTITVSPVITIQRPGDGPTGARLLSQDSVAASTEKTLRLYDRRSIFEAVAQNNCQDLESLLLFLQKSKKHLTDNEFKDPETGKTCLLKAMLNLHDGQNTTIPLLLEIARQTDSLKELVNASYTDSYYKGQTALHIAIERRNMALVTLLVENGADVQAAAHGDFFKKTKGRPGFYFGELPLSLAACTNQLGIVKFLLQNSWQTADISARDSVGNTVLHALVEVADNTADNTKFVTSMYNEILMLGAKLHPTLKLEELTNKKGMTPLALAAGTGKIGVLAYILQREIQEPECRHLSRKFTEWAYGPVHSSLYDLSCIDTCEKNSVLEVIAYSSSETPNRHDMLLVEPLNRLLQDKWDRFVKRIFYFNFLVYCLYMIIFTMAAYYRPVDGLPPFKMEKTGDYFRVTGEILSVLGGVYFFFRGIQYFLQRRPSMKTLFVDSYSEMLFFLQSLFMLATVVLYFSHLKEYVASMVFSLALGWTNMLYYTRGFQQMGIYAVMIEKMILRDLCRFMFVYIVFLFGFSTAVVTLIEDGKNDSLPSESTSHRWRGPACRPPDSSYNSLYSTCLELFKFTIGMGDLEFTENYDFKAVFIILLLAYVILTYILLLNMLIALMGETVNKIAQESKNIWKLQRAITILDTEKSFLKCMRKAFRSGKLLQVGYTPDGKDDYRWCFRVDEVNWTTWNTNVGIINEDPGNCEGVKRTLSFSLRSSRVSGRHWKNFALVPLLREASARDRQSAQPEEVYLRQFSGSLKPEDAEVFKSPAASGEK", "test": "Agonist activity at human TRPV1 expressed in CHO cells assessed as increase in 45Ca2+ uptake incubated for 5 mins by liquid scintillation counting method", "type": "cell-based", "summary_of_the_method": "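Human or rat TRPV1 heterologously expressed in CHO cells; agonism read as 45Ca2+ uptake, run as previously described. Values are the mean of at least three experiments.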"}, "[5]": {"test": "Drug uptake in porcine skin assessed as dermal accumulation applied topically as carbopol-gel with 1% formulation measured for 8 hrs by Franz diffusion cell based in vitro transdermal delivery test", "type": "ADME, tissue-based, Sus scrofa, Zone of skin", "conditions": "pig"}, "[6]": {"target": "T1, Transient receptor potential cation channel subfamily V member 1", "test": "Potency index, ratio of Ki of capsaicin to Ki for displacement of [3H]RTX from human TRPV1 expressed in CHO cells incubated for 60 mins by scintillation counting method", "type": "cell-based"}, "[7]": {"test": "Toxicity in ICR mouse assessed as skin irritation by measuring ear scratching administered topically and measured for 30 mins", "conditions": "in vivo, topical_or_ocular, 0.5 h", "summary_of_the_method": "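Ear scratching test: a solution of the agent was applied to mouse ears, and scratching movements were counted over the following 30 min.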"}, "Mus musculus [8]": {"system": "Mus musculus", "test": "Antiallodynic activity against capsaicin-induced mechanical allodynia ICR mouse model assessed as inhibition of mechanical hyperalgesia administered topically 30 mins before capsaicin injection and measured over 5 mins", "type": "functional, organism-based"}, "[9]": {"test": "Genotoxicity in Salmonella typhimurium TA104 incubated for 48 hrs in presence of rat S9 by Ames test", "type": "toxicity, subcellular", "conditions": "salmonella enterica subsp. enterica serovar typhimurium, s9, 48 h"}, "Rattus norvegicus [10]": {"system": "Rattus norvegicus", "test": "Analgesic activity in ip dosed L5/L6 spinal nerve ligation-induced neuropathic pain Sprague-Dawley rat model assessed as increase in paw withdrawal threshold in response to von frey filament compound administered at day 14 after ligation and measured up to 1.5 hrs after drug dosing by up and down method", "type": "functional", "summary_of_the_method": "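Rat spinal nerve ligation model of neuropathic pain. Compound was given i.p. at 1, 2, 5 or 10 mg/kg; a gabapentin 65 mg/kg i.p. arm and a saline i.p. arm were run alongside. Von Frey withdrawal thresholds were taken pre-surgery and on days 1, 7 and 14, then at 0.5, 1 and 1.5 h post-dose. Mean±SEM, n=7-8.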"}, "[11]": {"test": "Genotoxicity in Salmonella typhimurium TA1538 incubated for 48 hrs by Ames test", "type": "toxicity", "conditions": "salmonella enterica subsp. enterica serovar typhimurium"}, "[12]": {"test": "Genotoxicity in ip dosed rat by micronucleus assay", "type": "toxicity, organism-based", "conditions": "in vivo"}, "Mus musculus [13]": {"system": "Mus musculus", "test": "Analgesic activity in ip dosed formalin-induced nociception ICR mouse model assessed as reduction in pain behaviour by measuring less licking of formalin injected hind paw pretreated with compound 30 mins prior to formalin induction measured during second phase (20-30 mins after formalin injection) by formalin test", "type": "functional", "summary_of_the_method": "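Mice were dosed i.p. with 0.1–10 mg/kg, with vehicle and gabapentin (50, 100 mg/kg i.p.) arms. 2% formalin was injected into the dorsal hindpaw, and paw-licking time was recorded for the first phase (5 min) and the second phase (20–30 min). ED50 was taken from the dose–response. Mean±SEM, n=8.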"}, "[14]": {"test": "Genotoxicity in Salmonella typhimurium TA97 incubated for 48 hrs by Ames test", "type": "toxicity", "conditions": "salmonella enterica subsp. enterica serovar typhimurium"}, "[15]": {"test": "Genotoxicity in CHO-WBLT cells assessed as chromosomal aberration incubated for 6 hrs in presence of rat S9 by FISH painting analysis", "type": "toxicity, subcellular, Cricetulus griseus", "conditions": "chinese hamster, s9, 6 h"}, "[16]": {"test": "Genotoxicity in CHO-WBLT cells assessed as chromosomal aberration incubated for 6 hrs in presence of rat S9 by Q-banding technique", "type": "toxicity, subcellular, Cricetulus griseus", "conditions": "chinese hamster, s9, 6 h"}, "[17]": {"target": "T1, Transient receptor potential cation channel subfamily V member 1", "test": "Potency index, ratio of EC50 of capsaicin to EC50 of compound for agonist activity at human TRPV1 expressed in CHO cells assessed as increase in 45Ca2+ uptake incubated for 5 mins by liquid scintillation counting method", "type": "cell-based"}, "[18]": {"test": "Genotoxicity in Salmonella typhimurium TA100 incubated for 48 hrs in presence of rat S9 by Ames test", "type": "toxicity, subcellular", "conditions": "salmonella enterica subsp. enterica serovar typhimurium, s9, 48 h"}, "[19]": {"target": "T1, Transient receptor potential cation channel subfamily V member 1", "test": "Agonist activity at human TRPV1 expressed in HEK293 cells assessed as increase in calcium influx at 0.3 to 30 uM incubated for 1 min by Fluo-4-AM dye based FLIPR assay", "type": "cell-based", "summary_of_the_method": "(§2)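 Cells individually transfected with a single TRP channel (TRPV1, hTRPA1, mTRPA1, mTRPV3 or mTRPM8). Intracellular calcium influx recorded by FLIPR after the test compound was applied. Each cell type was also challenged with an agonist suited to its own TRP channel.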"}, "[20]": {"target": "T1, Transient receptor potential cation channel subfamily V member 1", "test": "Partial agonist activity at human TRPV1 expressed in CHO cells assessed as maximal increase in 45Ca2+ uptake incubated for 5 mins by liquid scintillation counting method relative to capsaicin", "type": "cell-based", "summary_of_the_method": "as §1"}, "[21]": {"test": "Toxicity in ICR mouse assessed as ear edema administered topically and measured after 30 mins", "conditions": "in vivo, topical_or_ocular, 0.5 h", "summary_of_the_method": "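Ear swelling test: a solution of the agent was applied to mouse ears, and ear punch biopsies were collected 30 min later and weighed.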"}, "[22]": {"test": "Genotoxicity in Salmonella typhimurium TA102 incubated for 48 hrs by Ames test", "type": "toxicity", "conditions": "salmonella enterica subsp. enterica serovar typhimurium"}, "[23]": {"test": "Genotoxicity in Salmonella typhimurium TA104 incubated for 48 hrs by Ames test", "type": "toxicity", "conditions": "salmonella enterica subsp. enterica serovar typhimurium"}, "[24]": {"target": "T1, Transient receptor potential cation channel subfamily V member 1", "test": "Displacement of [3H]-RTX from human TRPV1 expressed in CHO cells incubated for 60 mins by radioligand competition assay based scintillation counting method", "type": "cell-based"}, "[25]": {"test": "Toxicity in Sprague-Dawley rat assessed as pathological problems administered topically daily for 4 weeks", "conditions": "in vivo, topical_or_ocular, 672 h", "summary_of_the_method": "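Rats given daily topical application for 4 weeks, then examined for pathological findings.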"}, "[26]": {"target": "Transient receptor potential cation channel subfamily V member 1 (Rattus norvegicus, UniProt O35433)", "sequence (O35433 whole entry)": "as the sequence (O35433 whole entry) above", "test": "Displacement of [3H]-RTX from rat TRPV1 expressed in CHO cells incubated for 60 mins by radioligand competition assay based scintillation counting method", "type": "cell-based"}, "[27]": {"test": "Genotoxicity in Salmonella typhimurium TA98 incubated for 48 hrs in presence of rat S9 by Ames test", "type": "toxicity, subcellular", "conditions": "salmonella enterica subsp. enterica serovar typhimurium, s9, 48 h"}, "[28]": {"target": "Transient receptor potential cation channel subfamily M member 8 (Mus musculus) (UniProt Q8R4D5)", "sequence (Q8R4D5 whole entry)": "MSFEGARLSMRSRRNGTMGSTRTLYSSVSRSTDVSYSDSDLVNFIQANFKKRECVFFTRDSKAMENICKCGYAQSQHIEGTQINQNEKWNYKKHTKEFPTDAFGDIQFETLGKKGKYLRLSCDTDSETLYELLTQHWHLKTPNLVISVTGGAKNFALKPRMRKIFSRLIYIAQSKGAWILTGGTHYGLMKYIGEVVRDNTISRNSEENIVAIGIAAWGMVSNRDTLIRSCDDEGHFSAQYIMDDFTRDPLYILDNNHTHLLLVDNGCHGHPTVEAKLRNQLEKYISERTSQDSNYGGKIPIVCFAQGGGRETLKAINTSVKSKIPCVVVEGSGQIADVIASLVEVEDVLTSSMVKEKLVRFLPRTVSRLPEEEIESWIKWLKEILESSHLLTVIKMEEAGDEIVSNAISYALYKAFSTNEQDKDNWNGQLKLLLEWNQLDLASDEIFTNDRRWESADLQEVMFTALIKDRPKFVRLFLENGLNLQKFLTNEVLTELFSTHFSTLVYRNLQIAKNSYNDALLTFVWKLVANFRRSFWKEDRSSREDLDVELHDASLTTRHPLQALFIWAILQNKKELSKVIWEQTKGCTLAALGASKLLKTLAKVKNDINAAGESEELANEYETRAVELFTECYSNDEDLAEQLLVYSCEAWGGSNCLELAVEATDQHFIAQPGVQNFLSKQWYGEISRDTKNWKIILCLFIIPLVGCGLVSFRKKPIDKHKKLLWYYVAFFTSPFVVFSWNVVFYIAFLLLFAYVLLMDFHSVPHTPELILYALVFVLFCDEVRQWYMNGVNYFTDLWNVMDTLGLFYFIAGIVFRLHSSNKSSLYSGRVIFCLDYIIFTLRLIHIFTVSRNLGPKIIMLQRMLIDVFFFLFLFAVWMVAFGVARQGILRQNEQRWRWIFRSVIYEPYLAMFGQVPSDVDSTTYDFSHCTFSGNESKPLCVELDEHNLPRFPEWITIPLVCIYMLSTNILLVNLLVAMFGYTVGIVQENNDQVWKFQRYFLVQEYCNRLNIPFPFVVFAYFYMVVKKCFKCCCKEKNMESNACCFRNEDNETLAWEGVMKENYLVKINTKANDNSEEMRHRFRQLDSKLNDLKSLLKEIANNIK", "test": "Agonist activity at mouse TRPM8 expressed in HEK293 cells assessed as increase in calcium influx at 0.3 to 30 uM incubated for 1 min by Fluo-4-AM dye based FLIPR assay", "type": "cell-based", "summary_of_the_method": "as §2"}, "[29]": {"test": "Genotoxicity in Salmonella typhimurium TA1535 incubated for 48 hrs by Ames test", "type": "toxicity", "conditions": "salmonella enterica subsp. enterica serovar typhimurium"}, "Mus musculus [30]": {"system": "Mus musculus", "test": "Induction of hypothermia in ICR mouse assessed as decrease in body temperature at 0.5 mg/kg, ip coadministered with capsaicin and measured for 7 hrs", "type": "functional, organism-based"}}, "note": "Active and inactive are the calls of the source.", "data": [{"smiles": "CC(C)(C)c1nc(-c2cccc(Cl)c2)c(CNC(=O)Nc2ccc(CO)c(F)c2)s1", "values": [{"measurement": "Activity", "setting": "[1]", "result": "Non-Toxic"}, {"measurement": "Activity", "setting": "[2]", "result": "50 to 60", "unit": "%"}, {"measurement": "Activity", "setting": "Rattus norvegicus [3]", "result": "Active"}, {"measurement": "EC50", "setting": "[4]", "result": 5.05, "unit": "nM"}, {"measurement": "Drug uptake", "setting": "[5]", "result": "Active"}, {"measurement": "Ratio Ki", "setting": "[6]", "result": 80}, {"measurement": "Activity", "setting": "[7]", "result": "Non-Toxic"}, {"measurement": "Activity", "setting": "Mus musculus [8]", "result": "Dose-dependent effect"}, {"measurement": "Activity", "setting": "[9]", "result": "Non-Toxic"}, {"measurement": "Activity", "setting": "Rattus norvegicus [10]", "result": "Dose-dependent effect"}, {"measurement": "ED50", "setting": "Rattus norvegicus [10]", "result": "0.5 to 2", "unit": "mg/kg"}, {"measurement": "Activity", "setting": "[11]", "result": "Non-Toxic"}, {"measurement": "Activity", "setting": "[12]", "result": "Non-Toxic"}, {"measurement": "Activity", "setting": "Mus musculus [13]", "result": "Dose-dependent effect"}, {"measurement": "ED50", "setting": "Mus musculus [13]", "result": 0.16, "unit": "mg/kg"}, {"measurement": "Activity", "setting": "[14]", "result": "Non-Toxic"}, {"measurement": "Activity", "setting": "[15]", "result": "Non-Toxic"}, {"measurement": "Activity", "setting": "[16]", "result": "Non-Toxic"}, {"measurement": "Ratio EC50", "setting": "[17]", "result": 5}, {"measurement": "Activity", "setting": "[18]", "result": "Non-Toxic"}, {"measurement": "Activity", "setting": "[19]", "result": "Active"}, {"measurement": "Activity", "setting": "[20]", "result": "50 to 60", "unit": "%"}, {"measurement": "Activity", "setting": "[21]", "result": "Non-Toxic"}, {"measurement": "Activity", "setting": "[22]", "result": "Non-Toxic"}, {"measurement": "Activity", "setting": "[23]", "result": "Non-Toxic"}, {"measurement": "Ki", "setting": "[24]", "result": 11.4, "unit": "nM"}, {"measurement": "Activity", "setting": "[25]", "result": "Non-Toxic"}, {"measurement": "Ki", "setting": "[26]", "result": 23.8, "unit": "nM"}, {"measurement": "Activity", "setting": "[27]", "result": "Non-Toxic"}, {"measurement": "Activity", "setting": "[28]", "result": "inactive"}, {"measurement": "Activity", "setting": "[29]", "result": "Non-Toxic"}, {"measurement": "Activity", "setting": "Mus musculus [30]", "result": "Active"}]}]}
